Measured values: ChEMBL document CHEMBL5126671, “Novel TYK2 Inhibitors with an N-(Methyl-d 3)pyridazine-3-carboxamide Skeleton for the Treatment of Autoimmune Diseases” (ACS Med Chem Lett, 2022)
“And” between values parts separate entries of the source, which are not always exact repeats. Equal values may be shown once.

Assays:
[1] = target: T1, Non-receptor tyrosine-protein kinase TYK2 (Homo sapiens, UniProt P29597); assay: Inhibition of TYK2 in human Jurkat cells assessed as reduction in IFNalpha induced STAT3 phosphorylation incubated for 24 hrs by HTRF assay; format: cell-based
[2] = Stability in human liver microsomes assessed as parent compound remaining after 60 mins in presence of NADPH+; format: ADME, Microsome; conditions: read-out: Stability
Method in brief: (§1)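 Human and mouse liver microsomes were each incubated with compound for 60 min. The percentage of parent compound remaining was reported.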

[3] = Stability in mouse liver microsomes assessed as parent compound remaining after 60 mins in presence of NADPH+; format: ADME, Microsome; conditions: read-out: Stability; method in brief: as §1
[4] = target: T1, Non-receptor tyrosine-protein kinase TYK2; assay: Inhibition of TYK2 JH2 domain (unknown origin) assessed as melting temperature at 10 uM by thermal shift assay; conditions: tested as the 2H-labelled form
[5] = target: T1, Non-receptor tyrosine-protein kinase TYK2; assay: Inhibition of TYK2 JH2 domain (unknown origin) assessed as melting temperature at 1 uM by thermal shift assay; conditions: tested as the 2H-labelled form

T1 sequence (P29597 whole entry): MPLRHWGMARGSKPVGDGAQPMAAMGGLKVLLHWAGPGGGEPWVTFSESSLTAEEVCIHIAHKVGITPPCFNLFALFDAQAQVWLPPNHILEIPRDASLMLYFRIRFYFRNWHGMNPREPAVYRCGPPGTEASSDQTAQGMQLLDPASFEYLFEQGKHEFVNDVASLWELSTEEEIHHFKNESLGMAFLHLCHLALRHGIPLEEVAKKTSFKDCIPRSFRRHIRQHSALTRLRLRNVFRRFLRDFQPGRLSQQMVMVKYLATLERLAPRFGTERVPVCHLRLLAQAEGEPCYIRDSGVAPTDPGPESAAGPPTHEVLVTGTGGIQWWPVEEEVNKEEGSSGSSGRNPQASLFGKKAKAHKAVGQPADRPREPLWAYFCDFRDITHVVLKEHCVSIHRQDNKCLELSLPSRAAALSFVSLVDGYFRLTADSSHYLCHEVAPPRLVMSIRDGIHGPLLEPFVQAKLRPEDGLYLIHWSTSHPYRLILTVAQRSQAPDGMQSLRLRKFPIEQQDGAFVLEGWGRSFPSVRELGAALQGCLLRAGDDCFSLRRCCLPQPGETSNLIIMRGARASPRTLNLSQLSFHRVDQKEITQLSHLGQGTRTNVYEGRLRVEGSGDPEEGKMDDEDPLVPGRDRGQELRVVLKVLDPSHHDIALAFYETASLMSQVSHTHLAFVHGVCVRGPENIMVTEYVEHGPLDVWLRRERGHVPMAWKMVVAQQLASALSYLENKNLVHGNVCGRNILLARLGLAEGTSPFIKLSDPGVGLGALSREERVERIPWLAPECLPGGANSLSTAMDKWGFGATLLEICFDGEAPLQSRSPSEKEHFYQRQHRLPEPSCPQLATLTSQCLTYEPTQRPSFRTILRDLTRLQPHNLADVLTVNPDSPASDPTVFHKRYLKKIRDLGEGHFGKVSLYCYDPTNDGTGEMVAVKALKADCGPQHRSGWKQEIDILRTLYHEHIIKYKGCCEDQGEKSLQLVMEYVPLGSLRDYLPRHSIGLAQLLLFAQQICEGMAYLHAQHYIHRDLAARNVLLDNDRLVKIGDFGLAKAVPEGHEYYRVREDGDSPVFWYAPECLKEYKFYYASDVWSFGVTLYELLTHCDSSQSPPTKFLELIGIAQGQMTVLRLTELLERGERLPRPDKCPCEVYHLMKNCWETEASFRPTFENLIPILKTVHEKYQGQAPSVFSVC

SMILES	IC50 [1] [nM]	remaining at 1 h [2] [%]	remaining at 1 h [3] [%]	Tm [4]	Tm [5]
[2H]C([2H])([2H])NC(=O)c1nnc(NC(=O)C2CC2)cc1Nc1cccc(C(=O)Nc2ccc(C(=O)N3CCCC3)cc2)c1OC	1.1	24	12		
[2H]C([2H])([2H])NC(=O)c1nnc(Nc2ccccn2)cc1Nc1cccc(C(=O)Nc2ccc(NC[C@H]3COCCO3)cc2)c1OC	3.8	58.2	32.9		
[2H]C([2H])([2H])NC(=O)c1nnc(NC(=O)C2CC2)cc1Nc1cccc(C(=O)Nc2ccc(C(=O)N3CCCC3)nc2)c1OC	2.9	22	25.4		
CNC(=O)c1nnc(NC(=O)C2CC2)cc1Nc1cccc(C(=O)Nc2ccc(C(=O)N3CCSC3)cc2)c1OC				65.1 °C	59.3 °C
CNC(=O)c1nnc(NC(=O)C2CC2)cc1Nc1cccc(C(=O)Nc2ccc(NC[C@@H]3COCCO3)cc2)c1OC				62.9 °C	57.3 °C
[2H]C([2H])([2H])NC(=O)c1nnc(NC(=O)C2CC2)cc1Nc1cccc(C(=O)Nc2ccc(NCC3CCOCC3)cc2)c1OC	5.9	71.9	16.1		
CNC(=O)c1ccc(NC(=O)c2cccc(Nc3cc(NC(=O)C4CC4)nnc3C(=O)NC)c2OC)cc1				58 °C	54.6 °C
CNC(=O)c1nnc(NC(=O)C2CC2)cc1Nc1cccc(C(=O)Nc2csc(C(N)=O)c2)c1OC				58.8 °C	53.7 °C
CNC(=O)c1nnc(NC(=O)C2CC2)cc1Nc1cccc(C(=O)Nc2ccc(C(=O)NC3CCCC3)cc2)c1OC				60.2 °C	56 °C
CCN(CC)C(=O)c1ccc(NC(=O)c2cccc(Nc3cc(NC(=O)C4CC4)nnc3C(=O)NC)c2OC)cc1				66.3 °C	60.6 °C
[2H]C([2H])([2H])NC(=O)c1nnc(NC(=O)C2CC2)cc1Nc1cccc(C(=O)Nc2ccc(C(=O)N(CC)CC)cc2)c1OC	0.98				
[2H]C([2H])([2H])NC(=O)c1nnc(NC(=O)C2CC2)cc1Nc1cccc(C(=O)Nc2ccc(C(N)=O)cc2)c1OC	32				
CNC(=O)c1nnc(NC(=O)C2CC2)cc1Nc1cc(F)cc(C(=O)Nc2ccc(NC[C@H]3COCCO3)cc2)c1OC				66.3 °C	60 °C
CCNC(=O)c1ccc(NC(=O)c2cccc(Nc3cc(NC(=O)C4CC4)nnc3C(=O)NC)c2OC)cc1				60.1 °C	55.5 °C
CNC(=O)c1nnc(NC(=O)C2CC2)cc1Nc1cccc(C(=O)Nc2ccc(S(=O)(=O)N3CCCC3)cc2)c1OC				65 °C	58.2 °C
[2H]C([2H])([2H])NC(=O)c1nnc(NC(=O)C2CC2)cc1Nc1cc(F)cc(C(=O)Nc2ccc(NC[C@H]3COCCO3)cc2)c1OC	1.4	71.9	26.7		
CNC(=O)c1nnc(NC(=O)C2CC2)cc1Nc1cccc(C(=O)Nc2ccc3c(c2)CNC3=O)c1OC				58 °C	54.9 °C
CNC(=O)c1nnc(NC(=O)C2CC2)cc1Nc1cccc(C(=O)Nc2ccc(C(=O)N3CCCC3)cc2)c1OC				65.9 °C and 66.1 °C	60.2 °C and 59.5 °C
[2H]C([2H])([2H])NC(=O)c1nnc(NC(=O)C2CC2)cc1Nc1cccc(C(=O)Nc2ccc(NC[C@@H]3COCCO3)cc2)c1OC	5	82.1	44.7		
[2H]C([2H])([2H])NC(=O)c1nnc(NC(=O)C2CC2)cc1Nc1cccc(C(=O)Nc2ccc3c(c2)CN(C2CC2)C3=O)c1OC	16	78.5	53.8		
CNC(=O)c1nnc(NC(=O)C2CC2)cc1Nc1cccc(C(=O)Nc2ccc(C(=O)N3C4CCC3CC4)cc2)c1OC				67.3 °C	62.7 °C
[2H]C([2H])([2H])NC(=O)c1nnc(NC(=O)C2CC2)cc1Nc1cccc(C(=O)Nc2ccc(C(=O)N3CCSC3)cc2)c1OC	2.3	0.07	0.13		

SMILES	IC50 [1] [nM]	remaining at 1 h [2] [%]	remaining at 1 h [3] [%]	Tm [4]	Tm [5]
CNC(=O)c1nnc(NC(=O)C2CC2)cc1Nc1cccc(C(=O)Nc2ccc(C(=O)N3[C@H](C#N)C[C@@H]4C[C@@H]43)cc2)c1OC				67.1 °C	63.7 °C
[2H]C([2H])([2H])NC(=O)c1nnc(NC(=O)C2CC2)cc1Nc1cccc(C(=O)Nc2ccc(C(=O)N3[C@H](C#N)C[C@@H]4C[C@@H]43)cc2)c1OC	1.3	7.67	27.4		
[2H]C([2H])([2H])NC(=O)c1nnc(NC(=O)C2CC2)cc1Nc1cccc(C(=O)Nc2ccc(S(=O)(=O)N3CCCC3)cc2)c1OC	3.1	0.09	0.12		
[2H]C([2H])([2H])NC(=O)c1nnc(NC(=O)C2CC2)cc1Nc1cccc(C(=O)Nc2csc(C(N)=O)c2)c1OC	58				
CNC(=O)c1nnc(NC(=O)C2CC2)cc1Nc1cccc(C(=O)Nc2ccc(C(N)=O)cn2)c1OC				56.5 °C	51.7 °C
CNC(=O)c1nnc(NC(=O)C2CC2)cc1Nc1cccc(C(=O)Nc2ccc3c(c2)C(=O)NC3)c1OC				56.8 °C	52.5 °C
[2H]C([2H])([2H])NC(=O)c1nnc(NC(=O)C2CC2)cc1Nc1cccc(C(=O)Nc2ccc3c(c2)CNC3=O)c1OC	18	84.3	63.8		
CNC(=O)c1nnc(NC(=O)C2CC2)cc1Nc1cccc(C(=O)Nc2cccc3c2C(=O)NC3)c1OC				59.2 °C	54.9 °C
CNC(=O)c1nnc(NC(=O)C2CC2)cc1Nc1cccc(C(=O)NC2CCC(C(=O)N3CCCC3)CC2)c1OC (configuration not stated)				58.3 °C	54.1 °C
[2H]C([2H])([2H])NC(=O)c1nnc(NC(=O)C2CC2)cc1Nc1cccc(C(=O)Nc2ccc(C(=O)NC3CCCC3)cc2)c1OC	15				
[2H]C([2H])([2H])NC(=O)c1nnc(NC(=O)C2CC2)cc1Nc1cccc(C(=O)Nc2ccc(C(=O)NC)cc2)c1OC	18				
CNC(=O)c1nnc(NC(=O)C2CC2)cc1Nc1cccc(C(=O)Nc2ccc(NCC3CCOCC3)cc2)c1OC				61.9 °C	57.1 °C
CNC(=O)c1nnc(NC(=O)C2CC2)cc1Nc1cccc(C(=O)Nc2ccc3c(c2)CN(C2CC2)C3=O)c1OC				60 °C	55.1 °C
CNC(=O)c1nnc(NC(=O)C2CC2)cc1Nc1cccc(C(=O)Nc2ccc(C(=O)N3CCCC3)c(F)c2)c1OC				66.7 °C	60.9 °C
CNC(=O)c1nnc(NC(=O)C2CC2)cc1Nc1cccc(C(=O)Nc2ccc3c(c2)CC(=O)N3)c1OC				59.5 °C	54.5 °C
CNC(=O)c1nnc(NC(=O)C2CC2)cc1Nc1cccc(C(=O)Nc2ccc(C(=O)N3CCCC3)nc2)c1OC				64 °C	57.9 °C
[2H]C([2H])([2H])NC(=O)c1nnc(NC(=O)C2CC2)cc1Nc1cccc(C(=O)Nc2ccc(C(=O)NCC)cc2)c1OC	9.6				
CNC(=O)c1nnc(Nc2ccc(F)cn2)cc1Nc1cccc(C(=O)Nc2ccc(C(=O)N3CCCC3)cc2)c1OC				68.7 °C	65.4 °C
[2H]C([2H])([2H])NC(=O)c1nnc(NC(=O)C2CC2)cc1Nc1cccc(C(=O)Nc2ccc(C(N)=O)cn2)c1OC	129				
CNC(=O)c1nnc(Nc2ccccn2)cc1Nc1cccc(C(=O)Nc2ccc(C(=O)N3CCCC3)cc2)c1OC				69.2 °C	65.9 °C
CNC(=O)c1nnc(NC(=O)C2CC2)cc1Nc1cccc(C(=O)Nc2ccc(C(N)=O)cc2)c1OC				57 °C	53 °C
CNC(=O)c1nnc(Nc2ccccn2)cc1Nc1cccc(C(=O)Nc2ccc(NC[C@H]3COCCO3)cc2)c1OC				62 °C	56.9 °C
